Compounds with a hit are over-represented: about 4.8% of the library has one in this group of screens.
CHOP UPR activ: activators of apoptotic arm of unfolded protein response (CHOP). CHO-CHOP luciferase reporter, UPR activation, luminescence; percent of tunicamycin response over DMSO baseline. activation, % at 10 µM. 0.34% of 330,000 active;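 active means at 10 µM dose, activation of 40% or more, normalized to positive control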
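System: CHO-CHOP luciferase reporter cell line | Buffer or medium: F12 medium containing 10% fetal bovine serum | Doses: One dose, 10 µM in 0.5% DMSO | Times: 6 h compound exposure at 37 °C after overnight seeding | Signal: Luciferase luminescence | Read-out: % activation vs tunicamycin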
Mdm2 MdmX PPI: inhibitors of human Mdm2/MdmX interaction; SaOS-2 split-luciferase Mdm2/MdmX complementation, luminescence; inhibition, % at 8 µM; AID 485346; 3% of 330,000 active;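 active means inhibition of at least 50% at 8 µM in the primary screen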
CSC inhib: cancer stem cell inhibition; cancer stem cell-like cells viability, luminescence; inhibition, % at 7.5 µM; AID 2717; 1.1% of 300,000 active; in the data active means inhibition above about 75%; tested in HMLE shEcad cells
Beta cell apopt: blocks beta cell apoptosis; INS-1E cytokine-induced death, ATP luminescence, 48 h; percent of positive-control rescue, neutral wells zero; 0.8% of 300,000 active; protection from apoptosis, % (concentration not given with the values); AID 435005;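 active means Every replicate reaches about 75%, or at least half do and their mean reaches it too, limit read from the data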;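 further: higher means more ATP so stronger rescue from cytokine killing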
SKKanGAS inh: SKKanGAS growth inhibition. S. pyogenes SKKanGAS, kanamycin growth, BacTiter-Glo, 6 h. inhibition, % at 7.5 µM. 1.3% of 300,000 active. AID 1662;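 active means mean replicate score, as percent of positive control median, at least 50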;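 further: strain carries kanamycin resistance gene driven by streptokinase promoter and grows in 40 µg/ml kanamycin; loss of luminescence reflects streptokinase promoter inhibition or plain growth inhibition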
XBP1 UPR activ: adaptive UPR (XBP1) activation | CHO-XBP1 luciferase reporter, IRE1-XBP1 UPR activation, luminescence; percent of tunicamycin response, DMSO as zero | activation, % at 20 µM | 0.33% of 330,000 active | AID 463104;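 active means versus positive control, 20 µM dose yields 30% or more activation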
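Test system: CHO-XBP1 luciferase reporter cells | Buffer or medium: Serum-containing F12 medium, 10% FBS | Schedule: 6 h compound exposure at 37 °C, 5% CO2 | Detection: Steady-Glo luciferase glow luminescence, 10 min after reagent addition | Read-out basis: Activation, % of tunicamycin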
Mdm2 MdmX conf: confirmation of human Mdm2/MdmX interaction inhibitors; shares compounds with Mdm2 MdmX PPI; Mdm2-MdmX binding, luminescent assay; 55% of 10,000 active; inhibition, % at 8 µM; in the data active means inhibition above about 40%
FLuc counter: full-length luciferase inhibition in Mdm2/MdmX counter-screen; shares compounds with Mdm2 MdmX PPI; SaOS-2 full-length luciferase counterscreen, luminescence; inhibition, % at 8 µM; 77% of 6,200 active;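 active means mean inhibition at 8 µM reaching about 37%, which flags the compound as non-specific, limit read from the data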;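 further: p53-null SaOS-2 cells with luciferase driven by a doxycycline-inducible promoter; compound on cells about two nights before reading with doxycycline added after day one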
Numbers stand for hits; 0 = inactive; - = not tested or not shown.

SMILES | CHOP UPR activ | Mdm2 MdmX PPI | CSC inhib | Beta cell apopt | SKKanGAS inh | XBP1 UPR activ | Mdm2 MdmX conf | FLuc counter
CC1SCC(=O)N(CC(=O)Nc2ccc3c(c2)OCCO3)C1=O (stereo not drawn) | 0 | 0 | 0 | 0 | 0 | 0 | - | -
Cc1sc2ncnc(N3CCC(C(=O)N(C)CC(=O)Nc4ccc(Cl)c(C(F)(F)F)c4)CC3)c2c1C | 0 | 81 | 96 | - | 0 | 0 | 55 | 0
CCN1CCN(Cc2ccc(NC(=O)c3cc(NC(=O)c4ccno4)cc(OC)c3)cc2C(F)(F)F)CC1 | 0 | 55 | 0 | 0 | 0 | 0 | 0 | 61
Cc1ccc(S(=O)(=O)N2c3cc(C)ccc3OCC2C(C)(C)C)cc1 (stereo not drawn) | 0 | 63.0 | 0 | 0 | 0 | 0 | 72.3 | 47.7
COC(=O)C1=C(C)N(Cc2ccccc2)C(=NCCc2cccnc2)N[C@H]1c1ccccc1 | 0 | 0 | 0 | 0 | 0 | 0 | - | -
COC(=O)c1ccc2c(c1)C(C)(C)C(/C=C/c1ccccc1O)=[N+]2C | 0 | 71 | 78 | 0 | 0 | 0 | 100 | 52
C[C@H](CO)N1C[C@H](C)[C@@H](CN(C)S(=O)(=O)c2cccs2)Oc2c(NS(=O)(=O)c3ccc(F)cc3)cccc2C1=O | 0 | 0 | - | 0 | - | 0 | - | -
CCOC(=O)N1CCN(S(=O)(=O)c2ccc(C(=O)NNc3nc4cc(C)cc(C)c4s3)cc2)CC1 | 0 | 79 | 103 | 84 | 0 | 0 | 46 | 47
CCOc1ccc(CCNC(=O)CCNC(=O)c2ccc(Br)cc2)cc1OCC | 0 | 0 | 0 | 0 | 0 | 0 | - | -
Cc1ccc(-c2cc3onc(-c4ccccc4)c3c(=O)n2C)cc1 | 0 | 72.7 | 0 | 0 | - | 0 | 74.5 | 103.1
COc1ccc(NC(=O)c2ccc(NCCCN3CCOCC3)c([N+](=O)[O-])c2)cc1 | 0 | 0 | 0 | 0 | 0 | 0 | - | -
COc1ccc(C2c3ccc4ccccc4c3Oc3ncn(CCN4CCOCC4)c(=N)c32)cc1 (stereo not drawn) | 0 | 74.6 | 0 | - | 0 | 0 | 54.9 | 52.7
O=C(Cc1csc(Nc2nc(=S)[nH]c3ccccc23)n1)N1CCN(c2cccc(C(F)(F)F)c2)CC1 | 0 | 69.0 | 0 | 0 | 0 | 0 | 0 | -
Cc1ccc(C[n+]2cc(-c3ccc(Cl)cc3)n3c2CCC3)cc1 | 0 | 0 | 0 | 0 | 0 | 0 | - | -
COc1cc(-c2noc(C)c2-c2ccc3[nH]ccc3c2)cc(OC)c1OC | 0 | 82.0 | 0 | 0 | 0 | 0 | 77.2 | 53.7
CC(C)=CCC/C(C)=C/CNC(=O)C[C@H]1C[C@H](C(=O)N2CCOCC2)[C@@]2(C)c3[nH]c4ccc(Cl)cc4c3CCN2C1=O | 0 | 88 | - | - | - | 0 | 0 | -
CCOC(=O)c1sc(Nc2ccc(F)cc2)nc1C | 0 | 0 | 0 | 0 | 0 | 0 | - | -
CC(C)CCn1c(N2CCCC2)nc2c1c(=O)n(C)c(=O)n2C | 0 | 0 | 0 | 0 | 0 | 0 | - | -
CCc1ccc2c(c1)C1(C(=O)N2)N2CCCC2C(C(=O)c2ccc3ccccc3c2)C12C(=O)Nc1ccccc12 (stereo not drawn) | 0 | 91.2 | 159.5 | 121.1 | 0 | 0 | 0 | 90.7
CCOC(=O)c1[nH]c2c(c1C)C(=O)CC(c1ccc(F)cc1)C2 (stereo not drawn) | 0 | 58.9 | 0 | 0 | 0 | 0 | 54.0 | 63.3
COc1cccc(C(=O)N(Cc2ccccc2)Cc2cc3cc4c(cc3[nH]c2=O)OCCO4)c1 | 0 | 0 | 0 | 0 | 0 | 0 | - | -
CN(C)/C=C1/N=C(c2ccccc2)OC1=O | 0 | 0 | 0 | 0 | 0 | 0 | - | -
CCOC(=O)c1c(NC(=O)CN2CCN(C(=O)c3ccco3)CC2)sc2c1CCCC2 | 0 | 56.3 | 0 | 0 | 0 | 0 | 0 | -
Cc1ccc(OCc2cc(C(=O)N(C)Cc3cnn(-c4ccccc4C)c3)no2)cn1 | 0 | 0 | 0 | 0 | 0 | 0 | - | -
CCn1cnc2c(Nc3cccc(Cl)c3)nc(C#N)nc21 | 0 | 0 | 0 | 0 | - | 0 | - | -
SMILES | CHOP UPR activ | Mdm2 MdmX PPI | CSC inhib | Beta cell apopt | SKKanGAS inh | XBP1 UPR activ | Mdm2 MdmX conf | FLuc counter
COc1ccc(N2CCN(S(=O)(=O)c3ccc(-c4cnc(C5CC5)o4)cc3)CC2)cc1 | 0 | 0 | 0 | 0 | 0 | 0 | - | -
Cc1ccc(C)c(Sc2ccc(NC(=O)CCN3C(=O)NC4(CCCC4)C3=O)cc2)c1 | 0 | 0 | - | 0 | - | 0 | - | -
COc1ccccc1C(CCNCc1ccc(N(C)C)cc1)c1ccc(OC(C)C)cc1 (stereo not drawn) | 0 | 97.1 | 103.0 | 113.7 | 0 | 0 | 58.1 | 56.9
COc1ccc(-c2cc(C(=O)N3CCN(c4cccc(C)c4C)CC3)c3ccccc3n2)cc1OC | 0 | 74.8 | 0 | 0 | 0 | 0 | 0 | -
CCOc1ccc2[nH]c(C(=O)N/N=C/c3ccc(OC)cc3)cc2c1 | 0 | 53 | 0 | 0 | 0 | 0 | 56 | 96
CC(=O)Nc1cccc(C(=O)/C=C/c2ccc(/C=C/C(=O)c3cccc(NC(C)=O)c3)cc2)c1 | 83 | 98 | 77 | 0 | 0 | 0 | 0 | -
CN(C)c1ccc(-c2ccc3c(=O)c4ccccc4n(C)c3c2)cn1 | 0 | 0 | 0 | 0 | 0 | 0 | - | -
COc1ccc(C(CNC(=O)c2oc3cc(C)c(Cl)cc3c2C)N2CCCCC2)cc1 (stereo not drawn) | 0 | 82 | 0 | 0 | 0 | 0 | 0 | -
COC(=O)[C@@]12CCCCN1[C@H](c1ccc(-c3ccc(F)cc3)cc1)[C@@H]1C(=O)N(C)C(=O)[C@@H]12 | 0 | 0 | 0 | 0 | 0 | 0 | - | -
CC1CCCCC1NC(=O)CCC(=O)N1CCOc2ccc(Cl)cc21 (stereo not drawn) | 0 | 0 | 0 | 0 | 0 | 0 | - | -
CCN(CC)c1ncnc2c1ncn2Cc1c(Cl)cccc1Cl | 0 | 0 | 0 | 0 | 0 | 0 | - | -
Cc1sc(NC(=O)c2cc(-c3ccccc3)nc3ccccc23)c(C(N)=O)c1C | 0 | 0 | 0 | 0 | 0 | 0 | - | -
CCOC(=O)c1ccc(NC(=O)c2nc[nH]c2C(=O)NCCNC(=O)c2[nH]cnc2C(=O)Nc2ccc(C(=O)OCC)cc2)cc1 | 0 | 100 | 122 | 0 | - | 0 | 41 | 81
O=C(Nc1ncc(Cc2cc(Cl)ccc2Cl)s1)c1ccc([N+](=O)[O-])cc1 | 0 | 59 | 0 | 0 | 0 | 0 | 0 | -
Cc1ccc(NC(=O)c2ccccc2NS(=O)(=O)c2ccc(Cl)s2)cc1 | 0 | 90 | 0 | 77 | 0 | 0 | 81 | 0
CN1CCN(c2cc(-c3cc(O)c4ncccc4c3)ccn2)CC1 | 0 | 60.1 | 0 | 0 | - | 0 | 45.5 | 0
COc1cccc(C(=O)Nc2ccc(C(=O)c3ccncc3)cc2)c1 | 0 | 0 | - | 0 | 0 | 0 | - | -

Bioassay records as filed in PubChem BioAssay.
